Laboratory results reported in ChEMBL document CHEMBL1133045, “Enhancing the aqueous solubility of d4T-based phosphoramidate prodrugs” (Bioorg Med Chem Lett, 2000).

Key:
CCRF-CEM [1] = assay: Compound was evaluated for the cytotoxicity against CEM cell proliferation by 50%; type: functional; details: Homo sapiens
[2] = Partition coefficient (logP); type: physicochemical; details: octanol/water
Outline: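 LogP measured as the 1-octanol/water partition coefficient.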

CCRF-CEM [3] = assay: Concentration required to protect CEM/TK- cells against cytopathicity of HIV-2 by 50%; type: functional, cell-based; details: Homo sapiens
CCRF-CEM [4] = assay: Concentration required to protect CEM cells against cytopathicity of HIV-2 by 50%; type: functional, cell-based; details: Homo sapiens
CCRF-CEM [5] = assay: Concentration required to protect CEM cells against cytopathicity of HIV-1 by 50%; type: functional, cell-based; details: Homo sapiens

`COC(=O)C(C)NP(=O)(OC[C@@H]1C=C[C@H](n2cc(C)c(=O)[nH]c2=O)O1)Oc1ccccc1` (stereo partly specified) gave a CC50 (CCRF-CEM [1]) of 33 µM and a logP [2] of 1.04.
Molecule `COC(=O)C(N)Cc1ccc(OP(=O)(NC(C)C(=O)OC)OCC2C=CC(n3cc(C)c(=O)[nH]c3=O)O2)cc1` (stereo unspecified) has a logP [2] of 0.09, an EC50 (CCRF-CEM [3]) of 5 µM and an EC50 (CCRF-CEM [4]) of 10 µM. It also gave an EC50 (CCRF-CEM [5]) of 4 µM.
Work on `COC(=O)C(C)NP(=O)(OCC1C=CC(n2cc(C)c(=O)[nH]c2=O)O1)Oc1ccc(CC(NC(=O)OC(C)(C)C)C(=O)OC)cc1` (stereo unspecified) yielded a CC50 (CCRF-CEM [1]) of 217 µM, a logP [2] of 1.07 and an EC50 (CCRF-CEM [3]) of 0.8 µM. For the same molecule, the EC50 (CCRF-CEM [4]) was 0.7 µM and the EC50 (CCRF-CEM [5]) was 0.65 µM.
`COCCOc1ccc(OP(=O)(NC(C)C(=O)OC)OCC2C=CC(n3cc(C)c(=O)[nH]c3=O)O2)cc1` (stereo unspecified) showed a CC50 (CCRF-CEM [1]) of 35 µM, a logP [2] of 0.86 and an EC50 (CCRF-CEM [3]) of 0.34 µM. For the same molecule, the EC50 (CCRF-CEM [4]) was 0.6 µM and the EC50 (CCRF-CEM [5]) was 0.09 µM.
In the case of `COCCOCCOc1ccc(OP(=O)(NC(C)C(=O)OC)OCC2C=CC(n3cc(C)c(=O)[nH]c3=O)O2)cc1` (stereo unspecified), the CC50 (CCRF-CEM [1]) is reported as 47 µM, the logP [2] is reported as 0.86 and the EC50 (CCRF-CEM [3]) is reported as 1.2 µM. It also gave an EC50 (CCRF-CEM [4]) of 1 µM and an EC50 (CCRF-CEM [5]) of 0.55 µM.
`CCOCCOc1ccc(OP(=O)(NC(C)C(=O)OC)OCC2C=CC(n3cc(C)c(=O)[nH]c3=O)O2)cc1` (stereo unspecified) gave a CC50 (CCRF-CEM [1]) of 64 µM, a logP [2] of 1.1 and an EC50 (CCRF-CEM [3]) of 0.4 µM. For the same molecule, the EC50 (CCRF-CEM [4]) was 0.25 µM and the EC50 (CCRF-CEM [5]) was 0.2 µM.
Molecule `COC(=O)C(C)NP(=O)(OC[C@@H]1C=C[C@H](n2cc(C)c(=O)[nH]c2=O)O1)Oc1ccc(OC)cc1` (stereo partly specified) has a CC50 (CCRF-CEM [1]) greater than 100 µM, a logP [2] of 1.09 and an EC50 (CCRF-CEM [3]) of 0.047 µM. For the same molecule, the EC50 (CCRF-CEM [4]) was 0.053 µM and the EC50 (CCRF-CEM [5]) was 0.057 µM.
Molecule `COCCOCCOCCOc1ccc(OP(=O)(NC(C)C(=O)OC)OCC2C=CC(n3cc(C)c(=O)[nH]c3=O)O2)cc1` (stereo unspecified) has a CC50 (CCRF-CEM [1]) of 114 µM, a logP [2] of 0.86 and an EC50 (CCRF-CEM [3]) of 1.35 µM. The EC50 (CCRF-CEM [4]) was 1.3 µM and the EC50 (CCRF-CEM [5]) was 0.75 µM.
